Measured values: PMC8268672 (Bioorganic Chemistry, 2021)
≈ marks a conversion by molar mass, not a printed value. Like-named read-outs stand apart in the source and are kept apart here.

Legend:
[1] = tested on: Escherichia coli (ATCC 8739); assay: MIC, broth microdilution; format: cell-based; conditions: ATCC8739, read-out: Minimum inhibitory concentration (MIC), EC
In short: (§1)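 Broth microdilution per CLSI in Mueller-Hinton broth, using two-fold serial dilutions of test compound and reference drugs from 512 to 0.25. Bacterial broth cultures were grown 2-6 h to 0.5 McFarland turbidity, then diluted with sterile solution to the final inoculum. MIC is reported in µg/mL.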

[2] = tested on: Pseudomonas aeruginosa (MCCB 0035); assay: MIC, broth microdilution; format: cell-based; conditions: read-out: Minimum inhibitory concentration (MIC), PA
In short: as §1

[3] = tested on: Klebsiella aerogenes (NCIM-2098); assay: MIC, broth microdilution; format: cell-based; conditions: NCIM2098, read-out: Minimum inhibitory concentration (MIC), KA
In short: (§2)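 Antibacterial MICs by CLSI broth microdilution in Mueller-Hinton broth. Test compounds and standard drugs are serially diluted two-fold from 512 to 0.25. The bacterial broth culture is grown 2-6 h to a 0.5 McFarland turbidity, then adjusted with sterile solution to the final inoculum.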

[4] = tested on: Staphylococcus aureus (ATCC 29213); assay: MIC, broth microdilution; format: cell-based; conditions: ATCC29213, read-out: Minimum inhibitory concentration (MIC), SA
In short: as §2

[5] = tested on: Bacillus cereus (NCIM-2458); assay: MIC, broth microdilution; format: cell-based; conditions: NCIM2458, read-out: Minimum inhibitory concentration (MIC), BC
In short: as §1

[6] = tested on: Aspergillus niger (NCIM 2191); assay: MIC, broth microdilution; format: cell-based; conditions: NCIM2191, read-out: Minimum inhibitory concentration (MIC), AN
In short: (§3)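 Antifungal MICs by CLSI broth microdilution in Sabouraud liquid medium. Test compounds and standard drugs are serially diluted two-fold from 512 to 0.25. The fungal broth culture is grown 24 h at 35 °C to a 0.5 McFarland turbidity, then adjusted with sterile solution to the final inoculum.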

[7] = tested on: Candida albicans (NCIM 2087); assay: MIC, broth microdilution; format: cell-based; conditions: NCIM2087, read-out: Minimum inhibitory concentration (MIC), CA
In short: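 CLSI broth microdilution in Sabouraud liquid medium, with test compound two-fold serially diluted from 512 to 0.25. Fungal broth culture grown 24 h at 35 °C to 0.5 McFarland turbidity, then adjusted with sterile solution to a final […] inoculum. MIC expressed in µg/mL.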

[8] = tested on: Aspergillus fumigatus (NCIM 2081); assay: MIC, broth microdilution; format: cell-based; conditions: NCIM2081, read-out: Minimum inhibitory concentration (MIC), AF
In short: as §3

[9] = tested on: Cryptococcus neoformans (ATCC 9011); assay: MIC, broth microdilution; format: cell-based; conditions: ATCC9011, read-out: Minimum inhibitory concentration (MIC), CN
In short: as §3

[10] = tested on: Escherichia coli (ATCC 8739); assay: Agar disk diffusion, inhibition zone; format: cell-based; conditions: 100 µg/8 mm disc, triplicate, mean ± SD
In short: (§4)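 Agar disk diffusion on Mueller-Hinton agar plates seeded with a standard bacterial suspension. Test compound stock in DMSO, diluted with distilled water; 8 mm sterile filter-paper discs soaked in the solution. Ampicillin was the reference. Plates incubated at 35 °C for 24 h, in triplicate. Read-out is the average inhibition-zone diameter (mm) around each disc.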

[11] = tested on: Pseudomonas aeruginosa (MCCB 0035); assay: Agar disk diffusion, inhibition zone; format: cell-based; conditions: 100 µg/8 mm disc, triplicate, mean ± SD
[12] = tested on: Salmonella typhimurium (NCIM-2501); assay: Agar disk diffusion, inhibition zone; format: cell-based; conditions: 100 µg/8 mm disc, triplicate, mean ± SD
[13] = tested on: Klebsiella aerogenes (NCIM-2098); assay: Agar disk diffusion, inhibition zone; format: cell-based; conditions: 100 µg/8 mm disc, triplicate, mean ± SD
[14] = tested on: Staphylococcus aureus (ATCC 29213); assay: Agar disk diffusion, inhibition zone; format: cell-based; conditions: 100 µg/8 mm disc, triplicate, mean ± SD
In short: as §4

[15] = tested on: Bacillus cereus (NCIM-2458); assay: Agar disk diffusion, inhibition zone; format: cell-based; conditions: 100 µg/8 mm disc, triplicate, mean ± SD
[16] = tested on: Lactobacillus casei (NCIM-2651); assay: Agar disk diffusion, inhibition zone; format: cell-based; conditions: 100 µg/8 mm disc, triplicate, mean ± SD
[17] = tested on: Streptococcus pneumonia (ATCC 49619); assay: Agar disk diffusion, inhibition zone; format: cell-based; conditions: 100 µg/8 mm disc, triplicate, mean ± SD
[18] = tested on: Aspergillus niger (NCIM 2191); assay: Agar disk diffusion, inhibition zone; format: cell-based; conditions: 100 µg/8 mm disc, triplicate, mean ± SD
In short: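 For the fungal strain, discs soaked in test compound solution (DMSO stock diluted with distilled water) sat on seeded Mueller-Hinton agar. Clotrimazole was the reference. Incubation ran 48 h at 35 °C, in triplicate. Zone of growth inhibition recorded in mm as the mean diameter around each disc.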

[19] = tested on: Candida albicans (NCIM 2087); assay: Agar disk diffusion, inhibition zone; format: cell-based; conditions: 100 µg/8 mm disc, triplicate, mean ± SD
[20] = tested on: Aspergillus fumigatus (NCIM 2081); assay: Agar disk diffusion, inhibition zone; format: cell-based; conditions: 100 µg/8 mm disc, triplicate, mean ± SD
[21] = tested on: Cryptococcus neoformans (ATCC 9011); assay: Agar disk diffusion, inhibition zone; format: cell-based; conditions: 100 µg/8 mm disc, triplicate, mean ± SD
Vaccinia virus = assay: microbe, parasite or virus in culture; format: cell-based; conditions: Orthopoxvirus vaccinia, HEL, read-out: Antiviral EC50, Vaccinia virus
Adeno virus-2 = assay: CPE reduction assay in HEL cells; format: cell-based; conditions: read-out: Antiviral EC50, Adeno virus-2
Human Coronavirus (229E) = assay: CPE reduction assay in HEL cells; format: cell-based; conditions: read-out: Antiviral EC50, Human Coronavirus (229E)
Para-influenza-3 virus = assay: CPE reduction assay in Vero cells; format: cell-based, Parainfluenza-3 virus; conditions: Vero, read-out: Antiviral EC50, Para-influenza-3 virus
Reovirus-1 = assay: CPE reduction assay in Vero cells; format: cell-based; conditions: read-out: Antiviral EC50, Reovirus-1
Sindbis virus = assay: CPE reduction assay in Vero cells; format: cell-based; conditions: read-out: Antiviral EC50, Sindbis virus
Coxsackie virus B4 = assay: CPE reduction assay in Vero cells; format: cell-based; conditions: Enterovirus B, read-out: Antiviral EC50, Coxsackie virus B4
Punta Toro virus = assay: CPE reduction assay in Vero cells; format: cell-based; conditions: read-out: Antiviral EC50, Punta Toro virus
Yellow Fever virus = assay: microbe, parasite or virus in culture; format: cell-based; conditions: Yellow fever virus, Vero, read-out: Antiviral EC50, Yellow Fever virus
[22] = tested on: Influenza A/H1N1 A/Ned/378/05; assay: CPE reduction assay in MDCK cells; format: cell-based; conditions: Influenza A virus
[23] = tested on: Influenza A/H3N2 A/HK/7/87; assay: CPE reduction assay in MDCK cells; format: cell-based; conditions: Influenza A virus
Influenza B B/Ned/537/05 = assay: CPE reduction assay in MDCK cells; format: cell-based; conditions: Influenza B virus, read-out: Antiviral EC50, Influenza B B/Ned/537/05, MTS
[24] = tested on: Human embryonic lung (HEL) cells; conditions: HEL cell cultures; microscopically detectable alteration of normal cell morphology
Vero cells = conditions: Vero cell cultures; microscopically detectable alteration of normal cell morphology
[25] = tested on: Madin Darby canine kidney (MDCK) cells; conditions: dog
MT4 cells = conditions: MT4 cell cultures; colorimetric MTT cell viability assay
[26] = read-out: Antiviral EC50, Influenza A/H1N1 A/Ned/378/05, MTS
[27] = read-out: Antiviral EC50, Influenza A/H1N1 A/Ned/378/05, visual CPE score
[28] = read-out: Antiviral EC50, Influenza A/H3N2 A/HK/7/87, MTS
[29] = read-out: Antiviral EC50, Influenza A/H3N2 A/HK/7/87, visual CPE score

Row | SMILES | MIC [1] | MIC [2] | MIC [3] | MIC [4] | MIC [5] | MIC [6] | MIC [7] | MIC [8] | MIC [9] | Diameter of growth inhibition zone, EC [10] | Diameter of growth inhibition zone, PA [11] | Diameter of growth inhibition zone, ST [12] | Diameter of growth inhibition zone, KA [13] | Diameter of growth inhibition zone, SA [14] | Diameter of growth inhibition zone, BC [15] | Diameter of growth inhibition zone, LC [16] | Diameter of growth inhibition zone, SP [17] | Diameter of growth inhibition zone, AN [18] | Diameter of growth inhibition zone, CA [19] | Diameter of growth inhibition zone, AF [20] | other results
1 | Cc1ccc(S(=O)(=O)N2C(=O)CSC2c2ccccc2O)cc1 (stereo not drawn) [5k, 2-(2-Hydroxyphenyl)-3-[(4-methylphenyl)sulfonyl]-1,3-thiazolidin-4-one] | 32 µg/mL (≈ 91.6 µM) | 32 µg/mL (≈ 91.6 µM) | 32 µg/mL (≈ 91.6 µM) | 64 µg/mL (≈ 183 µM) | 64 µg/mL (≈ 183 µM) | 32 µg/mL (≈ 91.6 µM) | 16 µg/mL (≈ 45.8 µM) | 32 µg/mL (≈ 91.6 µM) | 64 µg/mL (≈ 183 µM) | 18.8 ± 0.9 mm | 17.5 ± 0.6 mm | 10 ± 0.8 mm | 12 ± 0.48 mm | 16 ± 0.32 mm | 10 ± 0.3 mm | 10 ± 1.25 mm | 08 ± 0.3 mm | 15 ± 0.93 mm | 16 ± 0.32 mm | 13 ± 1.5 mm | Diameter of growth inhibition zone, CN [21]: 11 ± 1.2 mm; EC50 (Vaccinia virus): > 100 µM; EC50 (Adeno virus-2): > 100 µM; EC50 (Human Coronavirus (229E)): > 100 µM; EC50 (Para-influenza-3 virus): > 100 µM; EC50 (Reovirus-1): > 100 µM; EC50 (Sindbis virus): > 100 µM; EC50 (Coxsackie virus B4): > 100 µM; EC50 (Punta Toro virus): > 100 µM; EC50 (Yellow Fever virus): > 100 µM; EC50 [22, 26]: > 100 µM; EC50 [22, 27]: > 100 µM; EC50 [23, 28]: > 100 µM; EC50 [23, 29]: > 100 µM; EC50 (Influenza B B/Ned/537/05): > 100 µM; Minimum cytotoxic conc. [24]: >100 µM; Minimum cytotoxic conc. (Vero cells): >100 µM; Cytotoxicity, Minimum cytotoxic conc. [25]: >100 µM; Minimum cytotoxic conc. (MT4 cells): >125 µM
2 | Cc1ccc(S(=O)(=O)N2C(=O)CSC2c2ccc(O)cc2)cc1 (stereo not drawn) [5m, 2-(4-Hydroxyphenyl)-3-[(4-methylphenyl)sulfonyl]-1,3-thiazolidin-4-one] | 16 µg/mL (≈ 45.8 µM) | 16 µg/mL (≈ 45.8 µM) | 64 µg/mL (≈ 183 µM) | 32 µg/mL (≈ 91.6 µM) | 64 µg/mL (≈ 183 µM) | 64 µg/mL (≈ 183 µM) | 32 µg/mL (≈ 91.6 µM) | 128 µg/mL (≈ 366 µM) | 64 µg/mL (≈ 183 µM) | 15.9 ± 0.23 mm | 15.2 ± 0.96 mm | 12 ± 0.4 mm | 10 ± 0.4 mm | 13 ± 0.63 mm | 10 ± 0.6 mm | 14 ± 0.64 mm | 12 ± 2.1 mm | 13 ± 0.6 mm | 15 ± 0.35 mm | 10 ± 1.2 mm | Diameter of growth inhibition zone, CN [21]: 13 ± 1.4 mm; EC50 (Vaccinia virus): > 100 µM; EC50 (Adeno virus-2): > 100 µM; EC50 (Human Coronavirus (229E)): > 100 µM; EC50 (Para-influenza-3 virus): > 100 µM; EC50 (Reovirus-1): > 100 µM; EC50 (Sindbis virus): > 100 µM; EC50 (Coxsackie virus B4): > 100 µM; EC50 (Punta Toro virus): > 100 µM; EC50 (Yellow Fever virus): > 100 µM; EC50 [22, 26]: > 100 µM; EC50 [22, 27]: > 100 µM; EC50 [23, 28]: > 100 µM; EC50 [23, 29]: > 100 µM; EC50 (Influenza B B/Ned/537/05): > 100 µM; Minimum cytotoxic conc. [24]: >100 µM; Minimum cytotoxic conc. (Vero cells): >100 µM; Cytotoxicity, Minimum cytotoxic conc. [25]: >100 µM; Minimum cytotoxic conc. (MT4 cells): >125 µM
